Results taken from PubChem BioAssay.
Records with an inconclusive call do not appear.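 Rule for the calls, unless noted: active = growth inhibition above 25% in both replicates, a cutoff set 3 SD above the mean; inconclusive = above 25% in only one replicate; inactive = the rest.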

What was measured:
[1] = S. cerevisiae growth inhibition in permissive medium (OD615), pilot counter-assay for S. cerevisiae lifespan shortening project, permissive growth control (AID 705); details: OD615, 24 h, at 10 µM, hits give high values
How it was run: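 System: Engineered DeaD yeast | Buffer or medium: SC raffinose/galactose permissive medium | Incubation: Cells pre-grown 4 h, then 24 h compound exposure, 30 °C humidified | Measured by: Absorbance (optical density) at 615 nm | Read-out: Reduction in yeast growth (OD615)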

[2] = S. cerevisiae growth inhibition in restrictive medium, OD615, pilot screen, restrictive growth control, yeast lifespan reduction project (AID 706;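 active = growth inhibition above a set limit, 3 SD over mean compound inhibition, in both replicates, cut at about 43% in these data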;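 note: modified DeaD lifespan yeast strain shifted to restrictive glucose medium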); details: OD615, 48 h, at 10 µM, hits give high values
How it was run: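 Material: modified S. cerevisiae; Medium: glucose-based CSMM-D restrictive medium; Compound dosing: one concentration, 10 µM final, 0.25% DMSO; Incubation: 48 h compound exposure at 30 °C; Measured by: OD615.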

[3] = doxorubicin toxicity protection in MRP-1 cells – H69AR cells, CellTiter-Glo, duplicate, MRP-1 activator project, pilot screen (AID 807;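 active = viability increase at or above a cutoff of the median across tested compounds plus 3 SD, cut at about 8.5% in these data, passing the limit was not always enough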;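 note: compound pretreatment 18-22 h then 72 h combined with doxorubicin; 0% = doxorubicin alone and 100% = vehicle without doxorubicin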); details: H69AR viability with doxorubicin, CellTiter-Glo luminescence; at 10 µM; hits give high values
[4] = viability of HCT116 without oncogenic beta-catenin – human colon tumor cells, pilot screen (AID 823;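 active = cell viability at or below a set limit in both duplicate runs, the limit being the all-compound median minus 4 SD, cut at about 23% in these data, passing the limit was not always enough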;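 note: 0% = wells killed by 20 µM Hyamine and 100% = untreated DMSO cell wells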); details: HCT116 beta-catenin knockout viability, CellTiter-Glo, 60 h; at 10 µM; hits give low values
[5] = viability of PTEN-null HCT116 cells – cell-based, HCT116 clonal line, CellTiter-Glo, pilot screen (AID 824;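 active = viability at or below 27.92% in each of two runs, the all-compound median minus 4 SD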;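 note: 0% = 20 µM Hyamine control and 100% = vehicle cell control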); details: HCT116 PTEN-deleted viability, 60 h, at 10 µM, hits give low values
[6] = RAM pathway blockade in budding yeast – dse1pr::URA3 reporter, 5-FOA selection, pilot screen (AID 869;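 active = inhibition over a set limit, the all-compound mean plus 3 SD, in both replicate runs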;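 note: 0% = DMSO wells with no growth and 100% = 10 µM 1-NA-PP1 with full growth; RAM network block rescues cells from 5-FOA so hits raise OD615 growth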); details: S. cerevisiae dse1pr::URA3 5-FOA growth, OD615, 2 d; at 10 µM; hits give high values; strain carries analog-sensitive mutant Cbk1 kinase
[7] = RAM signaling pathway blockade in yeast – S. cerevisiae, Pdr1DBD-CYC8 efflux-inhibited sensitized strain, primary screen (AID 1298;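 active = RAM network inhibition above 8.4% in each of two replicates, 3 SD over the compound average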;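 note: 0% = DMSO untreated cells without growth and 100% = 10 µM 1-NA-PP1 full growth; higher means more yeast growth rescued from 5-FOA killing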); details: S. cerevisiae cbk1-as DSE1-URA3 strain, 5-FOA growth OD615, 2 d; at 50 µM; hits give high values

O=C1c2ccccc2C(=O)N1CCCc1nc2ccccc2c(=O)n1Cc1ccco1
inactive: growth inhibition [1] -12.9% | growth inhibition [2] -12.6% | viability increase [3] -1.68% | viability [4] 93.6% | viability [5] 93.5% | inhibition [6] 3.96% | RAM network inhibition [7] 7.66%

Cc1ccc(C2CC(c3ccccc3)n3ncnc3N2)cc1 (stereo unspecified)
inactive: growth inhibition [1] 1.32% | growth inhibition [2] 6.08% | viability increase [3] 1.68% | viability [4] 99.9% | viability [5] 98.8% | inhibition [6] 0.06% | RAM network inhibition [7] 1.8%

c1ccc(-c2noc(CN3CCN(c4ccccc4)CC3)n2)cc1
inactive: growth inhibition [1] -8.41% | growth inhibition [2] 2.94% | viability increase [3] -2.27% | viability [4] 94.5% | viability [5] 97.3% | inhibition [6] 0.125% | RAM network inhibition [7] 3.29%

CC(=O)N1CCc2cc(C(=O)CN3CCN(C(=O)c4ccco4)CC3)ccc21
inactive: growth inhibition [1] 4.58% | growth inhibition [2] 3.74% | viability increase [3] -2.02% | viability [4] 105% | viability [5] 93.3% | inhibition [6] 3.93% | RAM network inhibition [7] 2.07%

CC1CCCC(NC(=O)CN(C)S(=O)(=O)c2cccc3cccnc23)C1C (stereo unspecified)
inactive: growth inhibition [1] -10.9% | growth inhibition [2] -18.7% | viability increase [3] -3.62% | viability [4] 98.7% | viability [5] 88.4% | inhibition [6] 0.34% | RAM network inhibition [7] 3.61%

COc1ccc(C2CC(C(F)(F)F)n3ncc(C(=O)O)c3N2)cc1OC (stereo unspecified)
inactive: growth inhibition [1] -0.77% | growth inhibition [2] -3% | viability increase [3] 0.06% | viability [4] 97.2% | viability [5] 97.9% | inhibition [6] 0.23% | RAM network inhibition [7] -0.41%

O=C(CCS(=O)(=O)c1cccc2nonc12)N1CCCc2ccccc21
inactive: growth inhibition [1] -10.4% | growth inhibition [2] -22.1% | viability increase [3] -4.61% | viability [4] 92.8% | viability [5] 92.9% | inhibition [6] 2.08% | RAM network inhibition [7] 8.49%

Cc1cccc(-n2ncc3c(N4CCOCC4)ncnc32)c1
inactive: growth inhibition [1] 6.08% | growth inhibition [2] 17.2% | viability increase [3] -0.68% | viability [4] 101% | viability [5] 90.5% | inhibition [6] 1.59% | RAM network inhibition [7] 0.06%

COc1ccc(NC(=O)Nc2cccc3cccnc23)cc1
inactive: growth inhibition [1] -3.3% | growth inhibition [2] -0.385% | viability increase [3] -4.59% | viability [4] 88.5% | viability [5] 78% | inhibition [6] -0.39% | RAM network inhibition [7] 0.21%

N#CC1=C(N)OC2=C(C(=O)CCC2)C1c1ccsc1 (stereo unspecified)
inactive: growth inhibition [1] -7.86% | growth inhibition [2] -3.94% | viability increase [3] -1.81% | viability [4] 93.2% | viability [5] 103% | inhibition [6] 1.52% | RAM network inhibition [7] 4.01%

Cc1nc2sc(C(c3ccc(Cl)cc3)N3CCN(CCO)CC3)c(O)n2n1 (stereo unspecified)
inactive: growth inhibition [1] 7.67% | growth inhibition [2] 4.92% | viability increase [3] -2.42% | viability [4] 97% | viability [5] 90.2% | inhibition [6] 1.82% | RAM network inhibition [7] 1.58%

COc1ccccc1C(=O)Nc1nnc(-c2ccc3c(c2)CCCC3)o1
inactive: growth inhibition [1] -10.5% | growth inhibition [2] 7.12% | viability increase [3] -0.59% | viability [4] 90.2% | viability [5] 85.1% | inhibition [6] 0.08% | RAM network inhibition [7] -0.58%

O=C(CN1CCOc2ccccc21)NC1CCN(Cc2ccccc2)CC1
inactive: growth inhibition [1] -5.57% | growth inhibition [2] -4.21% | viability increase [3] -3.28% | viability [4] 77% | viability [5] 85.5% | inhibition [6] 3.18% | RAM network inhibition [7] 5.65%

COC(=O)Cn1c(CCC(=O)O)ccc1-c1ccccc1
inactive: growth inhibition [1] -1.1% | growth inhibition [2] -4.95% | viability increase [3] -0.49% | viability [4] 102% | viability [5] 103% | inhibition [6] 0.12% | RAM network inhibition [7] 10.9%

Cn1c(C(=O)NCCCN2CCN(c3cccc(Cl)c3)CC2)cc2c(=O)n(C)c3ccccc3c21
inactive: growth inhibition [1] -2.52% | growth inhibition [2] -0.835% | viability increase [3] -2.92% | viability [4] 59.9% | viability [5] 59% | inhibition [6] -0.02% | RAM network inhibition [7] 7.94%

NC(=O)C1(N2CCCCC2)CCN(C(=O)c2cccs2)CC1
inactive: growth inhibition [1] -8.17% | growth inhibition [2] -16.6% | viability increase [3] 0.57% | viability [4] 105% | viability [5] 92.3% | inhibition [6] 0.955% | RAM network inhibition [7] 1.19%

CN(C)Cc1c(O)ccc2occ(C(O)c3ccccc3)c12 (stereo unspecified)
inactive: growth inhibition [1] -13.2% | growth inhibition [2] -4.58% | viability increase [3] -3.71% | viability [4] 77.2% | viability [5] 82.5% | inhibition [6] 1.07% | RAM network inhibition [7] 4.33%

CCCC(=O)Nc1nc2ccc(OCC)cc2s1
inactive: growth inhibition [1] -2.23% | growth inhibition [2] -0.195% | viability increase [3] 0.26% | viability [4] 86.8% | viability [5] 85.7% | inhibition [6] 0.615% | RAM network inhibition [7] 2.15%

O=C(NCc1ccccc1Cl)c1cnc2n(c1=O)CCS2
inactive: growth inhibition [1] 3.67% | growth inhibition [2] 0.685% | viability increase [3] -0.78% | viability [4] 99.9% | viability [5] 96.9% | inhibition [6] 0.995% | RAM network inhibition [7] -0.68%

Cn1c(NC(=O)C2CC2)cc(=O)n(C)c1=O
inactive: growth inhibition [1] 0.21% | growth inhibition [2] 1.9% | viability increase [3] -0.62% | viability [4] 99% | viability [5] 104% | inhibition [6] 1.01% | RAM network inhibition [7] -1.84%

COCCNC(=O)Cn1cnc2sc(C)c(S(=O)(=O)N3CCC(C)CC3)c2c1=O
inactive: growth inhibition [1] -5.23% | growth inhibition [2] -3.64% | viability increase [3] 0.05% | viability [4] 100% | viability [5] 100% | inhibition [6] 1.68% | RAM network inhibition [7] 5.34%

Cn1c(=O)oc2cc(S(=O)(=O)N3CCCC(C(=O)NCCN4CCOCC4)C3)ccc21 (stereo unspecified)
inactive: growth inhibition [1] -1% | growth inhibition [2] 10.4% | viability increase [3] -0.15% | viability [4] 103% | viability [5] 108% | inhibition [6] 0.68% | RAM network inhibition [7] 4.15%

CCOC(=O)NCc1ccc2[nH]c(C)cc2c1
inactive: growth inhibition [1] -16.1% | growth inhibition [2] -9.38% | viability increase [3] -1.52% | viability [4] 94.5% | viability [5] 97.1% | inhibition [6] -0.465% | RAM network inhibition [7] 4.71%

COc1cccc(C2c3c(oc4ccccc4c3=O)C(=O)N2CCCN2CCOCC2)c1 (stereo unspecified)
inactive: growth inhibition [1] -10.5% | growth inhibition [2] -5.13% | viability increase [3] -3.16% | viability [4] 95.1% | viability [5] 93.1% | inhibition [6] 1.13% | RAM network inhibition [7] 2.84%

COc1ccc(N2C(=O)C(CC(=O)O)S/C2=C\C(C)=O)cc1 (stereo unspecified)
inactive: growth inhibition [1] -7.45% | growth inhibition [2] -2.82% | viability increase [3] -0.23% | viability [4] 98% | viability [5] 99.4% | inhibition [6] 0.95% | RAM network inhibition [7] 3.43%

CCC(=O)N/C(=N/c1nc(C)cc(C)n1)Nc1cccc(OC)c1
inactive: growth inhibition [1] -5.62% | growth inhibition [2] -19.7% | viability increase [3] -4.53% | viability [4] 41.1% | viability [5] 36.4% | inhibition [6] 2.23% | RAM network inhibition [7] 3.66%

N#Cc1nc(COc2ccc(Br)cc2)oc1N1CCCCCC1
inactive: growth inhibition [1] -13.1% | growth inhibition [2] 3.57% | viability increase [3] 4.39% | viability [4] 62.4% | viability [5] 67.5% | inhibition [6] 2.33% | RAM network inhibition [7] 7.31%

O=C(CN1C(=O)CCC1=O)Nc1nc(-c2ccccn2)cs1
inactive: growth inhibition [1] -5.94% | growth inhibition [2] -9.21% | viability increase [3] -0.35% | viability [4] 106% | viability [5] 101% | inhibition [6] 0.045% | RAM network inhibition [7] 3.42%

Cc1[nH]nc2c1/C(=N\O)CC(C)(C)C2
inactive: growth inhibition [1] 12.7% | growth inhibition [2] -8.1% | viability increase [3] -2% | viability [4] 94.2% | viability [5] 98.1% | inhibition [6] 1.48% | RAM network inhibition [7] -1.33%

O=C(NC1CCN(C(=O)N2c3ccccc3Sc3ccccc32)CC1)c1ccco1
inactive: growth inhibition [1] -3.83% | growth inhibition [2] -13.8% | viability increase [3] -3.6% | viability [4] 65.1% | viability [5] 59.7% | inhibition [6] -0.48% | RAM network inhibition [7] 4.1%

CCOc1cc(C(=O)NC(C)COC)cc(OCC)c1OCC (stereo unspecified)
inactive: growth inhibition [1] -4.84% | growth inhibition [2] -8.48% | viability increase [3] -2.05% | viability [4] 104% | viability [5] 104% | inhibition [6] 0.785% | RAM network inhibition [7] 0.53%

O=C(CC1Oc2ccccc2NC1=O)NCCCN1CCN(Cc2ccccc2)CC1 (stereo unspecified)
inactive: growth inhibition [1] 2.54% | growth inhibition [2] -3.21% | viability increase [3] -3.71% | viability [4] 94.3% | viability [5] 93.3% | inhibition [6] 1.56% | RAM network inhibition [7] 5.35%

O=C(Nc1ccc(S(=O)(=O)N2CCCC2)cc1)C1COc2ccccc2O1 (stereo unspecified)
inactive: growth inhibition [1] -10.9% | growth inhibition [2] -15.6% | viability increase [3] 0.84% | viability [4] 97.8% | viability [5] 83% | inhibition [6] 1.24% | RAM network inhibition [7] 5.44%
